This note sets out measurements from ChEMBL document CHEMBL2390932, “(+)-Usnic acid enamines with remarkable cicatrizing properties” (Bioorg Med Chem, 2013).

Each structure is given as a SMILES string. ≈ marks a conversion by molar mass, not a printed value. Calls of active or inactive are those of the source. No cut-off for these calls is given here.

The subject of series [1] is HaCaT. Briefly: Cytotoxicity against human HaCaT cells after 24 hrs by neutral red dye uptake assay. It counts as cell-based. The note with it: for IC50: Homo sapiens, HaCaT; for IC05: human, hacat. Summed up:
(§1)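 Cells kept in DMEM with 10% FBS at 37 °C, 5% CO2. Seeded at 20,000 cells/well, grown 24 h, then exposed 24 h to a concentration series. Neutral red (0.05%) added for 3 h at 37 °C, dye extracted with 1% acetic acid in 50% ethanol, absorbance read at 540 nm. IC50, IC05 and 95% confidence intervals derived from a downhill logistic curve fit.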

Series [2] is filed under the species Bos taurus. Briefly: Inhibition of bovine hyaluronidase assessed as sodium hyaluronate conversion to N-acetylglucosamine at 100 ug/ml by spectrophotometric analysis relative to control.
In series [3] the test system is HaCaT. Briefly: Wound healing activity in human HaCaT cells assessed as wound closure rate at 2.5 ug/mL after 24 hrs by inverted microscopic analysis. It counts as functional, cell-based. Summed up: (§2)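 Confluent HaCaT monolayers scratched with a pipette tip, washed, re-fed with medium and exposed to compound for 24 h; 20% (v/v) platelet lysate served as positive control. Cells fixed in 3.7% formaldehyde and stained with 0.1% toluidine blue. Wound width measured by inverted microscope with camera at 0 and 24 h; closure taken as the width difference. Results expressed relative to control mean (100%), two independent experiments, n = 20 each.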

Series [4] relates to HaCaT. Briefly: Wound healing activity in human HaCaT cells assessed as wound closure rate at 2.2 ug/mL after 24 hrs by inverted microscopic analysis. It counts as functional, cell-based. Summed up: as §2
For series [5], the system named is HaCaT. Briefly: Wound healing activity in human HaCaT cells assessed as wound closure rate at 1.7 ug/mL after 24 hrs by inverted microscopic analysis. It counts as functional, cell-based. An outline of the steps:
as §2

Series [6] has as its system HaCaT. Briefly: Wound healing activity in human HaCaT cells assessed as wound closure rate at 2.1 ug/mL after 24 hrs by inverted microscopic analysis. In kind it is functional, cell-based. Summed up: as §2
Series [7] concerns A-431. Briefly: Cytotoxicity against human A431 cells after 24 hrs by neutral red dye uptake assay. In kind it is functional, cell-based. The settings on record: A-431, 24 h. Summed up:
as §1

For series [8], the system named is HaCaT. Briefly: Wound healing activity in human HaCaT cells assessed as wound closure rate at 5 uM after 24 hrs by inverted microscopic analysis. In kind it is functional, cell-based. Summed up: as §2
The subject of series [9] is HaCaT. Briefly: Wound healing activity in human HaCaT cells assessed as wound closure rate at 2 ug/mL after 24 hrs by inverted microscopic analysis. It counts as functional, cell-based. An outline of the steps: as §2
Series [10] relates to Mus musculus. Briefly: Wound healing activity in Swiss albino mouse circular excision wound model assessed as hydroxyproline content in skin applied topically qd after 7 days by spectrophotometric analysis. It counts as functional. An outline of the steps:
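Skin from ointment-treated mouse wounds (7 days) dried at 60–70 °C to constant weight, then hydrolyzed in 6 N HCl for 3 h at 130 °C. Hydrolysate neutralized to pH 7, oxidized with chloramine T and reacted with Ehrlich reagent at 60 °C. Read at 557 nm and reported as mg/g with S.E.M.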

The subject of series [11] is Mus musculus. Briefly: Wound healing activity in Swiss albino mouse circular excision wound model assessed as wound contraction applied topically qd after 4 days relative to control. In kind it is functional. Also on record: concentration or dose not given beside the values.
The test system of series [12] is Mus musculus. Briefly: Wound healing activity in Swiss albino mouse circular excision wound model assessed as wound contraction applied topically qd after 6 days (reference value: 3.41%). In kind it is functional.
In series [13] the test system is Mus musculus. Briefly: Wound healing activity in Swiss albino mouse circular excision wound model assessed as wound contraction applied topically qd after 10 days (reference value: 6.29%). In kind it is functional.
The test system of series [14] is Rattus norvegicus. Briefly: Wound healing activity in Sprague-Dawley rat linear incision wound model assessed as tensile strength of wound applied topically qd for 9 days measured on day 10 by tensiometer (reference value: 10.6%). In kind it is functional.
Series [15] concerns Mus musculus. Briefly: Wound healing activity in Swiss albino mouse circular excision wound model assessed as wound contraction applied topically qd after 2 days relative to control. On the set-up: concentration or dose not given beside the values. In kind it is functional.
Series [16] concerns Mus musculus. Briefly: Wound healing activity in Swiss albino mouse circular excision wound model assessed as wound contraction applied topically qd after 8 days (reference value: 2.18%). It counts as functional.
The subject of series [17] is Mus musculus. Briefly: Wound healing activity in Swiss albino mouse circular excision wound model assessed as wound contraction applied topically qd measured on the same day relative to control. In kind it is functional. Also on record: concentration or dose not given beside the values.
Series [18] has as its target T1, Neutrophil elastase (Homo sapiens) (UniProt P08246).
T1 sequence (whole entry): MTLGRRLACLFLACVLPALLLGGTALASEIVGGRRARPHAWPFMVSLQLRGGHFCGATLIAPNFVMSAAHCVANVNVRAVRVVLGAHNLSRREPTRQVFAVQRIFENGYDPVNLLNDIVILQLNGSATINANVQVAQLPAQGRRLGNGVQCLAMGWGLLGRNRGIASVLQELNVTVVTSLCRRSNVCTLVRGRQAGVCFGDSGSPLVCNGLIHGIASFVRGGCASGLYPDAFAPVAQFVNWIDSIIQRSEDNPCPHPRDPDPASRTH
Briefly: Inhibition of human neutrophil elastase assessed as N-methoxysuccinyl-Ala-Ala-Pro-Val p-nitroanilide conversion to p-nitroaniline at 50 ug/ml after 1 hr by spectrophotometric analysis relative to control. Summed up:
(§3)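 Sample and human neutrophil elastase (17 mU/ml) mixed in 0.1 M Tris–HCl, pH 7.5, and held 5 min at 25 °C. MeOSuc-Ala-Ala-Pro-Val p-nitroanilide was added and the mixture incubated 1 h at 37 °C. Reaction stopped with soybean trypsin inhibitor (1 mg/ml); p-nitroaniline absorbance read immediately. Inhibition given as % with S.E.M.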

For series [19], the species on record is Bos taurus. Briefly: Inhibition of bovine hyaluronidase assessed as sodium hyaluronate conversion to N-acetylglucosamine at 50 ug/ml by spectrophotometric analysis relative to control.
Series [20] has as its target T1, Neutrophil elastase (Homo sapiens). Briefly: Inhibition of human neutrophil elastase assessed as N-methoxysuccinyl-Ala-Ala-Pro-Val p-nitroanilide conversion to p-nitroaniline at 100 ug/ml after 1 hr by spectrophotometric analysis relative to control. An outline of the steps:
as §3

Series [21] concerns Hathewaya histolytica. Briefly: Inhibition of Clostridium histolyticum collagenase using N-[3-(2-Furyl)acryloyl]-Leu-Gly-Pro-Ala as substrate at 50 ug/ml after 15 mins by spectrophotometric analysis relative to control. Summed up: (§4)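 Samples dissolved in DMSO and diluted in 50 mM Tricine buffer (0.4 M NaCl, 0.01 M CaCl2, pH 7.5). Clostridium histolyticum collagenase and sample preincubated 5 min at 25 °C, then incubated 15 min. FALGPA substrate, prepared at 2 mM in the same buffer, was then added. Inhibition given as % with S.E.M.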

The test system of series [22] is Hathewaya histolytica. Briefly: Inhibition of Clostridium histolyticum collagenase using N-[3-(2-Furyl)acryloyl]-Leu-Gly-Pro-Ala as substrate at 100 ug/ml after 15 mins by spectrophotometric analysis relative to control. An outline of the steps:
as §4

One may read the IC50 as the point on the concentration scale where inhibition reaches its midpoint. Take `CC(=O)c1c(O)c(C)c(O)c2c1OC1=CC(=O)/C(=C(/C)N[C@@H](CCCNC(=N)N)C(=O)O)C(=O)[C@@]12C`: in [1], the IC50 is 163 µg/mL (≈ 326 µM) and the IC05 turned out to be 16 µg/mL.

The term inhibition denotes the share of the control response that was lost under treatment. Consider `O=C(OC[C@H]1O[C@@H](OC(=O)c2cc(O)c(O)c(OC(=O)c3cc(O)c(O)c(O)c3)c2)[C@H](OC(=O)c2cc(O)c(O)c(OC(=O)c3cc(O)c(O)c(O)c3)c2)[C@@H](OC(=O)c2cc(O)c(O)c(OC(=O)c3cc(O)c(O)c(O)c3)c2)[C@@H]1OC(=O)c1cc(O)c(O)c(OC(=O)c2cc(O)c(O)c(O)c2)c1)c1cc(O)c(O)c(OC(=O)c2cc(O)c(O)c(O)c2)c1`, for which, in series [2], the inhibition was 76.3%.

`CC(=O)c1c(O)c(C)c(O)c2c1OC1=CC(=O)/C(=C(/C)N[C@@H](Cc3ccc(O)cc3)C(=O)O)C(=O)[C@@]12C`: the outcome in [3], in series [4], in [5], in series [6], in series [8] and in [9] was Active. In addition, the IC50 in [1] came out at 13 µg/mL (≈ 25.6 µM); in series [7] it was 36 µg/mL (≈ 70.9 µM). This molecule also yielded an IC05 in series [1] of 1.3 µg/mL.

On to `CC(=O)c1c(O)c(C)c(O)c2c1OC1=CC(=O)/C(=C(/C)NCCS(=O)(=O)O)C(=O)[C@@]12C`, for which the outcome in series [3], in series [4], in series [5], in series [6], in [8] and in series [9] was Active. Further, the Activity amounted to 30.8 mg/g in series [10]; 14.52% in series [11]; 11.42% in series [12]; 2.29% in series [13]; 29.3% in series [14]; 17.74% in series [15]. Also, the Activity in series [16] was determined as 5.04%; in series [17], 19.33%. The molecule also returned an IC50 in [1] of 47 µg/mL (≈ 104 µM).

In series [1], `CC(=O)c1c(O)c(C)c(O)c2c1OC1=CC(=O)/C(=C(/C)NCC(=O)O)C(=O)[C@@]12C` registered a half-inhibitory concentration (IC50) of 5.8 µg/mL (≈ 14.5 µM) and an IC05 of 0.2 µg/mL. The molecule also registered an IC50 in [7] of 4.1 µg/mL (≈ 10.2 µM).

For the molecule `CC(=O)c1c(O)c(C)c(O)c2c1OC1=CC(=O)/C(=C(/C)N[C@@H](Cc3c[nH]cn3)C(=O)O)C(=O)[C@@]12C`, in series [1], inhibition was half-maximal at 36 µg/mL (≈ 74.8 µM) (IC50) and the IC05 turned out to be 1.7 µg/mL.

For `CC(=O)c1c(O)c(C)c(O)c2c1OC1=CC(=O)/C(=C(/C)NCCS)C(=O)[C@@]12C`, the result in series [3], in [4], in series [5], in [6], in series [8] and in series [9] was Active. Further, the Activity in [10] is listed as 39.8 mg/g; in [11], 13.74%; in [12] it was 10.25%; in series [13], 1.39%; in series [14], 35.2%; in series [15], 16.41%. The values for the Activity in series [16] and in series [17] were 4.42% and 19.46%, respectively. Moreover, the inhibition is 15.3% in series [18]; 10.2% in [19]; 15.6% in [2]; 20.4% in series [20]; 19.5% in [21]; 27.3% in [22]. Also, in [1], 155 µg/mL (≈ 384 µM) corresponded to half-maximal inhibition (IC50). Also, the IC05 in series [1] was 43 µg/mL.

Consider `CC(=O)c1c(O)c(C)c(O)c2c1OC1=CC(=O)/C(=C(/C)NCCSSCCN/C(C)=C3\C(=O)C=C4Oc5c(C(C)=O)c(O)c(C)c(O)c5[C@@]4(C)C3=O)C(=O)[C@@]12C`, for which the Activity in series [10] is recorded as 20.4 mg/g; in series [11], 15.92%; in [12], 12.48%; in [13], 2.96%; in [14], 15.91%; in series [15], 17.95%. Also, the Activity in series [16] is reported as 6.48%; in series [17], 19.25%. The inhibition in series [18] was 21.3%; in [19], 10%; in series [2], 18.3%; in [20], 30.1%; in series [21] it was 20.8%; in series [22] it was 29.3%.

For the molecule `CC(=O)c1c(O)c(C)c(O)c2c1OC1=CC(=O)/C(=C(/C)N)C(=O)[C@@]12C`, the inhibition in series [18] is 13.3%; in [19], 35.3%; in series [2], 41.9%; in series [20], 15.3%; in [21], 20.7%; in series [22], 33.1%.

In [1], `CC(=O)c1c(O)c(C)c(O)c2c1OC1=CC(=O)/C(=C(/C)NCCc3c[nH]c4ccccc34)C(=O)[C@@]12C` registered a 50% inhibitory concentration (IC50) of 5.3 µg/mL (≈ 10.9 µM) and an IC05 of 2.5 µg/mL. In [7], this molecule came in with an IC50 of 29 µg/mL (≈ 59.6 µM).

As for `CC(=O)c1c(O)c(C)c(O)c2c1OC1=CC(=O)/C(=C(/C)NCCCC(=O)O)C(=O)[C@@]12C`, the outcome in [3], in series [4], in series [5], in [6], in [8] and in series [9] was Active. Further, the Activity was 43 mg/g in series [10]; 12.81% in series [11]; 9.01% in [12]; 0.66% in series [13]; 47.6% in [14]; 16.03% in [15]. The Activity amounted to 3.84% in series [16] and 19.7% in series [17]. Further, the inhibition in [18] was determined as 25.1%; in [19] it was 25.8%; in [2] it was 39.4%; in series [20], 30.3%; in series [21], 21.4%; in [22], 49.2%. Also, in series [1], the 50% inhibitory concentration (IC50) came out at 150 µg/mL (≈ 349 µM). In series [1], this molecule came in with an IC05 of 67 µg/mL.

As for `O=C(O[C@@H]1Cc2c(O)cc(O)cc2O[C@@H]1c1cc(O)c(O)c(O)c1)c1cc(O)c(O)c(O)c1`, the inhibition in series [20] turned out to be 88.2%; in [22], 41.2%.
